Experimental data taken from ChEMBL document CHEMBL5257120 (Bioorg Med Chem, 2023).
pIC50: −log10 of the molar value. The source made the active and inactive calls. The calls are words filed in the database; no cut-off is given here.

Legend:
[1] = test system: MCF7; assay: Cytotoxicity against human MCF7 cells incubated for 72 hrs by Sulphorhodamine assay; format: functional, cell-based; settings: MCF7, 72 h
[2] = test system: MDA-MB-231; assay: Cytotoxicity against human MDA-MB-231 cells incubated for 72 hrs by Sulphorhodamine assay; format: functional, cell-based; settings: MDA-MB-231, 72 h
[3] = test system: K562; assay: Cytotoxicity against human K562 cells incubated for 72 hrs by Sulphorhodamine assay; format: functional, cell-based; settings: K562, 72 h
[4] = target: T1, Tubulin (Homo sapiens) (UniProt P68371+Q9H4B7+P0DPH7+P68366+Q13509+Q71U36+P04350+Q3ZCM7+P07437+P68363+Q9BQE3+Q6PEY2+Q13885+Q9BVA1+Q9BUF5); assay: Induction of microtubule stabilization (unknown origin) at 5 uM; format: protein-complex assay
[5] = Cytotoxicity against african green monkey Vero cells incubated for 72 hrs by Sulphorhodamine assay; format: toxicity, cell-based; settings: African green monkey (Chlorocebus sabaeus)
[6] = Selectivity index, ratio of IC50 for african green monkey Vero cells to IC50 for human K562 cells; format: toxicity; settings: Vero cells versus K562 cells, read-out: Ratio IC50
[7] = species: Homo sapiens; assay: Selectivity ratio, ratio of inhibition of HDAC in human HeLa nuclear extract assessed as residual activity to inhibition of human recombinant HDAC6 assessed as residual activity
Procedure, shortened: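 Compounds at 20 μM tested by fluorometric assay on HeLa nuclear extract (class I/II HDACs) and on human recombinant HDAC6. Residual activity is expressed relative to untreated control. Selectivity is the ratio of PanHDAC to HDAC6 residual activity: ≥7 high, 2.5–6.9 moderate, <2.5 low.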

[8] = test system: MDA-MB-231; assay: Induction of cell cycle arrest in human MDA-MB-231 cells assessed as S phase arrest at 0.285 to 1.14 uM incubated for 24 hrs by propidium iodide staining based method; format: functional; settings: dose 0.285-1.14 µM
[9] = test system: MDA-MB-231; assay: Induction of cell cycle arrest in human MDA-MB-231 cells assessed as S phase arrest at 1.625 to 6.5 uM incubated for 24 hrs by propidium iodide staining based method; format: functional; settings: dose 1.625-6.5 µM
[10] = test system: K562; assay: Induction of cell cycle arrest in human K562 cells assessed as S phase arrest at 1.625 to 6.5 uM incubated for 24 hrs by propidium iodide staining based method; format: functional; settings: dose 1.625-6.5 µM
[11] = target: T1, Tubulin (Homo sapiens); assay: Induction of microtubule stabilization (unknown origin) at 1 to 5 uM; format: protein-complex assay; settings: dose 1-5 µM
[12] = target: T1, Tubulin (Homo sapiens); assay: Induction of microtubule stabilization in human HeLa cells assessed as effect on cellular cytoskeletal network of tubulin at 5 to 10 uM incubated for 4 hrs by Alexa Fluor 488 staining based confocal microscopic analysis; format: cell-based; settings: dose 5-10 µM
Procedure, shortened: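 HeLa cells treated for 4 h at 5 and 10 μM. Microtubules immunostained with Alexa Fluor 488-conjugated anti-β-tubulin and imaged by confocal microscopy with a 60× Plan Apochromat objective. References: paclitaxel 5 nM, podophyllotoxin 5 μM.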

[13] = Antiinflammatory activity in mouse peritoneal macrophage assessed as reduction in LPS-induced TNFalpha production at 1 ug/ml; format: functional; settings: dose 1 µg/ml
[14] = Antiinflammatory activity in mouse peritoneal macrophage assessed as reduction in LPS-induced TNFalpha production at 10 ug/ml; format: functional; settings: dose 10 µg/ml
[15] = Antiinflammatory activity in mouse peritoneal macrophage assessed as inhibition of LPS-induced TNFalpha production at 1 ug/ml relative to control; format: functional; parameters: scale not given: the % may be the effect or the level left; settings: dose 1 µg/ml
[16] = Antiinflammatory activity in mouse peritoneal macrophage assessed as inhibition of LPS-induced TNFalpha production at 10 ug/ml relative to control; format: functional; parameters: scale not given: the % may be the effect or the level left; settings: dose 10 µg/ml
[17] = Antiinflammatory activity in mouse peritoneal macrophage assessed as reduction in LPS-induced IL6 production at 1 ug/ml; format: functional; settings: dose 1 µg/ml
[18] = Antiinflammatory activity in mouse peritoneal macrophage assessed as reduction in LPS-induced IL6 production at 10 ug/ml; format: functional; settings: dose 10 µg/ml
[19] = Antiinflammatory activity in mouse peritoneal macrophage assessed as inhibition of LPS-induced IL6 production at 1 ug/ml relative to control; format: functional; parameters: scale not given: the % may be the effect or the level left; settings: dose 1 µg/ml
[20] = Antiinflammatory activity in mouse peritoneal macrophage assessed as inhibition of LPS-induced IL6 production at 10 ug/ml relative to control; format: functional; parameters: scale not given: the % may be the effect or the level left; settings: dose 10 µg/ml

Row | Structure (SMILES) | pIC50 [1] | pIC50 [2] | pIC50 [3] | IC50 at 72 h [5] [µM] | selectivity ratio [6] | Ratio [7] | also measured
1 | COc1cc([C@@H]2c3cc4c(cc3[C@H](O)[C@H]3COC(=O)[C@H]23)OCO4)cc(OC)c1OC [PODOFILOX] | 5.00 | 4.69 | 4.74 | – | – | – | –
2 | CC(=O)O[C@H]1C(=O)[C@@]2(C)[C@H]([C@H](OC(=O)c3ccccc3)[C@]3(O)C[C@H](OC(=O)[C@H](O)[C@@H](NC(=O)c4ccccc4)c4ccccc4)C(C)=C1C3(C)C)[C@]1(OC(C)=O)CO[C@@H]1C[C@@H]2O | – | – | – | – | – | – | Activity [4]: Active
3 | COc1ccc2c(c1)CC(Cc1ccc(CCC(=O)NO)cc1)C2=O (stereo not drawn) | 4.03 | < 4.00 | 4.21 | 114 | 1.85 | – | –
4 | COc1ccc2c(c1)C/C(=C/c1ccc(/C=C/C(=O)NO)cc1)C2=O | 4.01 | < 4.00 | < 4.00 | 100 | ≤ 1 | > 7 | –
5 | COc1cc2c(cc1OC)C(=O)/C(=C\c1ccc(C(=O)NOCc3ccccc3)cc1)C2 | – | – | – | – | – | > 7 | –
6 | COc1cc2c(cc1OC)C(=O)/C(=C\c1ccc(/C=C/C(=O)NO)cc1)C2 | < 4.00 | < 4.00 | < 4.00 | 129 | > 1 | inactive | –
7 | COc1cc(C2c3c(cc(OC)c(OC)c3OC)C(=O)C2Cc2ccc(CCC(=O)NO)cc2)cc(OC)c1OC (stereo not drawn) | 4.28 | 4.68 | 4.29 | 76.2 | 1.47 | 2.5 | –
8 | COc1cc(C2/C(=C/c3ccc(C(=O)NO)cc3)C(=O)c3cc(OC)c(OC)c(OC)c32)cc(OC)c1OC (stereo not drawn) | 4.22 | < 4.00 | 4.32 | 72.2 | 1.51 | inactive | –
9 | COc1ccc2c(c1)C/C(=C/c1ccc(/C=C/C(=O)NOCc3ccccc3)cc1)C2=O | – | – | – | – | – | 2.5 | –
10 | COc1cccc2c1C(=O)c1c(O)c3c(c(O)c1C2=O)C[C@@](O)(C(=O)CO)C[C@@H]3O[C@H]1C[C@H](N)[C@H](O)[C@H](C)O1 [DOXORUBICIN] | – | 6.24 | 5.28 | 1.87 | – | – | Activity [8]: Active
11 | COc1cc(C2c3c(cc(OC)c(OC)c3OC)C(=O)C2Cc2ccc(C(=O)NO)cc2)cc(OC)c1OC (stereo not drawn) | 4.06 | < 4.00 | 4.43 | 91.8 | 2.5 | > 7 | –
12 | COc1cc(C2/C(=C/c3ccc(/C=C/C(=O)NOC(C)=O)cc3)C(=O)c3cc(OC)c(OC)c(OC)c32)cc(OC)c1OC (stereo not drawn) | 4.12 | 4.72 | 4.63 | 47.5 | 2.01 | inactive | –
13 | CN1CCc2c(c3ccccc3n2Cc2ccc(C(=O)NO)cc2)C1 [TUBASTATIN A] | – | – | 5.68 | – | – | – | –
14 | COc1cc2c(cc1OC)C(=O)/C(=C\c1ccc(/C=C/C(=O)NOCc3ccccc3)cc1)C2 | – | – | – | – | – | 2.5 | –
15 | COc1cc(C2/C(=C/c3ccc(OCCCC(=O)NO)cc3)C(=O)c3cc(OC)c(OC)c(OC)c32)cc(OC)c1OC (stereo not drawn) | 4.30 | 5.49 | 5.78 | 47.2 | 28.4 | > 7 | Activity [9]: Active; Activity [10]: Active; Activity [11]: Active; Activity [12]: Active; Activity [13]: 1180.12 pg/mL; Activity [14]: 1046.79 pg/mL; Activity [15]: 12.34%; Activity [16]: 15.04%; Activity [17]: 2730.53 pg/mL; Activity [18]: 2648.31 pg/mL; Activity [19]: 9.38%; Activity [20]: 12.11%
16 | COc1ccc2c(c1)CC(Cc1ccc(C(=O)NO)cc1)C2=O (stereo not drawn) | 4.26 | 4.54 | 4.73 | 55.5 | 2.99 | – | –
17 | COc1ccc2c(c1)C/C(=C/c1ccc(C(=O)NOCc3ccccc3)cc1)C2=O | – | – | – | – | – | > 7 | –
18 | C[C@@H]1C[C@H]2[C@@H]3CCC4=CC(=O)C=C[C@]4(C)[C@@]3(F)[C@@H](O)C[C@]2(C)[C@@]1(O)C(=O)CO [DEXAMETHASONE] | – | – | – | – | – | – | Activity [13]: 581.27 pg/mL; Activity [15]: 52.82%; Activity [17]: 1792.75 pg/mL; Activity [19]: 40.5%
19 | CC/C(=C(\c1ccccc1)c1ccc(OCCN(C)C)cc1)c1ccccc1 [TAMOXIFEN] | – | 4.73 | – | 36.2 | – | – | –
20 | COc1cc2c(cc1OC)C(=O)C(Cc1ccc(CCC(=O)NO)cc1)C2 (stereo not drawn) | 4.29 | 4.49 | 4.52 | 48.7 | 1.6 | – | –
21 | COc1cc2c(cc1OC)C(=O)/C(=C\c1ccc(C(=O)NO)cc1)C2 | < 4.00 | < 4.00 | 4.33 | 88.4 | 1.88 | > 7 | –
22 | COc1cc2c(cc1OC)C(=O)C(Cc1ccc(C(=O)NO)cc1)C2 (stereo not drawn) | < 4.00 | < 4.00 | < 4.00 | 193 | – | – | –
